# Measurements as given in ChEMBL document CHEMBL4387703, “Lead optimization and biological evaluation of fragment-based cN-II inhibitors” (Eur J Med Chem, 2019).
# What was measured:
# Details in all cases: Homo sapiens
# [1] = compound: O=C(Nc1ncnc2c1ncn2CP(=O)(O)O)c1cccc(-c2ccccc2)c1; test: Noncompetitive inhibition of recombinant cN-II (unknown origin) assessed as substrate Kcat using varying level of IMP as substrate by HPLC method based Lineweaver-Burk plot analysis
# In short: (§1)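 Enzyme, alone or with compound, was mixed with IMP (0.2 to 3 mM) under stirring at 37 °C in imidazole pH 6.5/NaCl/MgCl2 buffer. Samples were taken every 7 s and quenched with 10% perchloric acid. IMP and inosine were quantified by SAX HPLC in 10 mM ammonium phosphate pH 5.5. Data were fitted to competitive, non-competitive, uncompetitive or mixed inhibition equations.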
# [2] = compound: O=C(Nc1ncnc2c1ncn2CP(=O)(O)O)c1cccc(-c2ccccc2)c1; test: Competitive inhibition of recombinant cN-II (unknown origin) using varying level of IMP as substrate assessed as substrate Km by HPLC method based Lineweaver-Burk plot analysis; in short: as §1
# [3] = compound: O=C(Nc1ncnc2c1ncn2CP(=O)(O)O)c1cccc(-c2ccccc2)c1; test: Uncompetitive inhibition of recombinant cN-II (unknown origin) assessed as substrate Km using varying level of IMP as substrate by HPLC method based Lineweaver-Burk plot analysis; in short: as §1
# [4] = compound: O=C(Nc1ncnc2c1ncn2CP(=O)(O)O)c1cccc(-c2ccccc2)c1; test: Noncompetitive inhibition of recombinant cN-II (unknown origin) assessed as substrate Km using varying level of IMP as substrate by HPLC method based Lineweaver-Burk plot analysis; in short: as §1
# [5] = compound: O=C(Nc1ncnc2c1ncn2CP(=O)(O)O)c1cccc(-c2ccccc2)c1; test: Mixed type inhibition of recombinant cN-II (unknown origin) assessed as substrate Km using varying level of IMP as substrate by HPLC method based Lineweaver-Burk plot analysis; in short: as §1
# [6] = compound: O=C(Nc1ncnc2c1ncn2CP(=O)(O)O)c1cccc(-c2ccccc2)c1; test: Competitive inhibition of recombinant cN-II (unknown origin) using varying level of IMP as substrate assessed as substrate Kcat by HPLC method based Lineweaver-Burk plot analysis; in short: as §1
# [7] = compound: O=C(Nc1ncnc2c1ncn2CP(=O)(O)O)c1cccc(-c2ccccc2)c1; test: Mixed type inhibition of recombinant cN-II (unknown origin) assessed as substrate Kcat using varying level of IMP as substrate by HPLC method based Lineweaver-Burk plot analysis; in short: as §1
# [8] = compound: O=C(Nc1ncnc2c1ncn2CP(=O)(O)O)c1cccc(-c2ccccc2)c1; test: Uncompetitive inhibition of recombinant cN-II (unknown origin) assessed as substrate Kcat using varying level of IMP as substrate by HPLC method based Lineweaver-Burk plot analysis; in short: as §1
protein,measurement,setting,value
"5'-nucleotidase (Homo sapiens), P21589 (protein) MCPRAARAPATLLLALGAVLWPAAGAWELTILHTNDVHSRLEQTSEDSSKCVNASRCMGGVARLFTKVQQIRRAEPNVLLLDAGDQYQGTIWFTVYKGAEVAHFMNALRYDAMALGNHEFDNGVEGLIEPLLKEAKFPILSANIKAKGPLASQISGLYLPYKVLPVGDEVVGIVGYTSKETPFLSNPGTNLVFEDEITALQPEVDKLKTLNVNKIIALGHSGFEMDKLIAQKVRGVDVVVGGHSNTFLYTGNPPSKEVPAGKYPFIVTSDDGRKVPVVQAYAFGKYLGYLKIEFDERGNVISSHGNPILLNSSIPEDPSIKADINKWRIKLDNYSTQELGKTIVYLDGSSQSCRFRECNMGNLICDAMINNNLRHTDEMFWNHVSMCILNGGGIRSPIDERNNGTITWENLAAVLPFGGTFDLVQLKGSTLKKAFEHSVHRYGQSTGEFLQVGGIHVVYDLSRKPGDRVVKLDVLCTKCRVPSYDPLKMDEVYKVILPNFLANGGDGFQMIKDELLRHDSGDQDINVVSTYISKMKVIYPAVEGRIKFSTGSHCHGSFSLIFLSLWAVIFVLYQ",kcat,[1],53.1 s⁻¹
same,Km,[2],1070 µM
same,Km,[3],1360 µM
same,Km,[4],1260 µM
same,Km,[5],1070 µM
same,kcat,[6],49.9 s⁻¹
same,kcat,[7],49.9 s⁻¹
same,kcat,[8],54.1 s⁻¹
